A selection: hits, their analogues and other compounds. The true share with any hit is near 2.2%.
rCAG binder – molecules binding r(CAG) RNA repeats; r(CAG) RNA repeat, TO-PRO-1 dye displacement fluorescence; inhibition, % at 3 µM; actives 1.3% (n = 370,000);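 active means inhibition above the plate cutoff, the mean of all test compounds on that plate plus 3 SD, cut at about 35% in these data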;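 further: 0% = DMSO alone and 100% = 100 µM mitoxantrone as full dye displacement; higher means more dye released from RNA so lower well fluorescence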
ASAP1 GAP inh – ASAP1 ArfGAP inhibition. Q9ULH1. ASAP1-stimulated ARF1 GTP hydrolysis, GDP FP detection. inhibition, % at 16.5 µM. actives 0.19% (n = 360,000). AID 624377; in the data active means inhibition above about 25%;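 further: 0% = vehicle with enzyme and substrate and 100% = no enzyme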
Target sequence (Q9ULH1 325-724 limits assumed): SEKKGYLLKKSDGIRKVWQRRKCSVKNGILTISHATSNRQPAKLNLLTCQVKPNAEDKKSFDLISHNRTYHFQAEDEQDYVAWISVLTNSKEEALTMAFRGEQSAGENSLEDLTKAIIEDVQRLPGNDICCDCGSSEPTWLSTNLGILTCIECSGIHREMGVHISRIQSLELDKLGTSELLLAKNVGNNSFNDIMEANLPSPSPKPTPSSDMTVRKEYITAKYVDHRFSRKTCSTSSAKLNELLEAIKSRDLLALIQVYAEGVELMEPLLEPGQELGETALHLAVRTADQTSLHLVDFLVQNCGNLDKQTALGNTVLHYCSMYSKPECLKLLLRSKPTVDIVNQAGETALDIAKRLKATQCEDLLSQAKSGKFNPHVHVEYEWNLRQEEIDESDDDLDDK
NadD block – blocks S. aureus nicotinate mononucleotide adenylyltransferase; purified NadD enzyme, colorimetric absorbance read-out; inhibition, % at 20 µM; actives 0.78% (n = 360,000); AID 602399; in the data active means inhibition above about 26%
ARFGAP1 inh – inhibitors of rat ARFGAP1 | Arfgap1-stimulated ARF1 GTP hydrolysis, GDP FP detection | inhibition, % at 16.5 µM | actives 0.26% (n = 360,000);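 active means inhibition above a per-plate limit, mean inhibition of low control wells plus 3 SD, cut at about 25% in these data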;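 further: 0% = DMSO wells with enzyme and 100% = wells lacking Arfgap1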
Target sequence (Q62848 1-136 limits assumed): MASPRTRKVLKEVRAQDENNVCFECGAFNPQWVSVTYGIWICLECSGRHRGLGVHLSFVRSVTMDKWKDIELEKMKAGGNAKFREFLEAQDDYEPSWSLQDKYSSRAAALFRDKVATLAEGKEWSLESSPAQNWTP
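Replicates: Single well per compound | Assay system: Truncated rat Arfgap1 GAP domain | Control set: No-Arfgap1 wells (100%) versus DMSO full-reaction wells (0%) | Times: Enzyme reaction 120 min at 25 °C after 20 min preincubation | Reagent: Human ARF1(Δ1-17)-GTP substrate | Measured by: Tracer-displacement fluorescence polarization with EDTA stop, 620/688 nm | Measure: Percent inhibition of Arfgap1-stimulated GTP hydrolysis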
ASAP1 GAP conf – ASAP1 inhibition confirmed. inhibition, % at 16.5 µM. actives 37% (n = 620). shares compounds with ASAP1 GAP inh. AID 624431. ASAP1-stimulated Arf1 GTPase, GDP fluorescence polarization;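 active means mean inhibition over triplicates exceeds the hit threshold derived for the earlier primary screening run, cut at about 25% in these data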
Starred values were filed as active, the others as inactive; · = no result given.

SMILES | rCAG binder | ASAP1 GAP inh | NadD block | ARFGAP1 inh | ASAP1 GAP conf
N#C/C(=C\c1ccc([N+](=O)[O-])o1)c1nc2ccccc2[nH]1 | 0 | 29* | · | -4 | 22
O=C(Nc1cc(Cl)ccc1-n1cncn1)C1CC1 | -1 | -9 | 8 | -10 | ·
N#CC1=C(c2ccc(-c3ccccc3)cc2)COC1=O | 25 | 29* | 25 | 4 | 41*
c1ccc(Cn2ccc3ccc(-c4ccc5ccn(Cc6cccc(Oc7ccccc7)c6)c5c4)cc32)cc1 | 27 | · | · | · | ·
COc1ccc(N=C2NC(=O)/C(=C/c3ccc(O)c(OC)c3)S2)cc1 | 20 | 15 | 10 | 15 | ·
CN1C/C(=C/c2ccccc2)N2C(=O)C[C@@H](c3ccccc3)N=C12 | -2 | · | · | · | ·
COc1cccc(NC(=S)N(Cc2ccc(C(=O)O)cc2)Cc2ccc(OC)c(OC)c2)c1 | 12 | -1 | 3 | -10 | ·
COc1ccc2c(C(c3ccccc3O)C3CCCN3S(=O)(=O)c3ccc(C)cc3)cn(C)c2c1 (centres undefined) | 11 | · | · | · | ·
CC(=O)Nc1ccc(OC(F)(F)C(F)F)c(NC(C)=O)c1 | 1 | 6 | -3 | -11 | ·
S=c1[nH]nc(Cc2cccs2)n1-c1ccccc1Cl | -3 | 26* | 2 | -1 | 6
O=C(Nc1cccc(CNCCc2c[nH]c3ccccc23)c1)c1ccccc1Cl | 1 | 29* | -1 | 3 | 7
COc1nccc(Nc2ccccc2)c1C#N | 0 | 28* | -3 | 1 | 5
CCc1ccc(C=NN2CCN(Cc3ccc(C)cc3C)CC2)cc1 | 0 | · | · | · | ·
CC(C)c1ccc(/C=c2\sc3n(c2=O)C(N)=C(C#N)C(c2ccc(C(C)C)cc2)C=3C(N)=O)cc1 (centres undefined) | 8 | -8 | 25 | -8 | ·
Cc1cc(C)c2c(n1)sc1c(O)cc(=O)[nH]c12 | 15 | 3 | 0 | 0 | ·
COc1ccc(C=NNC(=S)NN=Cc2ccc(OC)c(OC)c2)cc1OC | 11 | 34* | 4 | 44* | 59*
C/C=C(\C)C(=O)Nc1cccc(C2=NOC3(C2)C[C@@H](C(N)=O)N(C(=O)c2cc([N+](=O)[O-])cc([N+](=O)[O-])c2C)C3)c1 (some centres undefined) | 12 | 15 | 13 | -1 | ·
COc1ccccc1NS(=O)(=O)c1cc(NC(=O)/C=C/c2cccs2)ccc1N1CCOCC1 | 21 | 32* | 3 | 20 | 18
CC(C)CC1O[C@@H](C)[C@@H]2CN3CCc4c([nH]c5ccccc45)[C@@H]3C[C@@H]2N1C (some centres undefined) | 1 | -4 | · | 6 | ·
Cc1ccccc1NC(=O)c1cccc(N2C(=O)C3C4CC(C(Br)C4Br)C3C2=O)c1 (centres undefined) | 0 | 28* | -1 | 8 | 6
Cc1nn(-c2ccccc2)c(N2CCCC2)c1/C=N/NC(=S)Nc1ccc(F)cc1 | 7 | 27* | 15 | 1 | 8
CCOc1cccc(C=NNc2nc(=O)cc(C(=O)OC)s2)c1O | 16 | 2 | · | -1 | ·
O=C(c1ccco1)[C@@H]1[C@@H]2C(=O)N(c3ccc(F)cc3)C(=O)[C@@H]2C2c3ccccc3C=CN21 (some centres undefined) | 17 | 25* | · | 5 | 9
Cn1cc(SCC(=O)NC2CCCCC2)c2ccccc21 | -10 | 27* | 1 | 16 | 13
O=C(Nc1ccc(CSc2ccccc2)cc1)c1ccco1 | 1 | 25* | -6 | 3 | 7
SMILES | rCAG binder | ASAP1 GAP inh | NadD block | ARFGAP1 inh | ASAP1 GAP conf
COc1ccc(OC)c(NC(=O)C(CC(=O)O)Cc2ccc(Cl)cc2)c1 (centres undefined) | 12 | -7 | -1 | 20 | ·
CC(C)C[C@H]1CNC(=S)N1C[C@H]1CCCN1C[C@H](Cc1ccc(O)cc1)N1C[C@H](CC(C)C)N(CC2CCCCCC2)C1=S | 13 | 4 | 24 | 7 | ·
CC1CCN(C(=O)c2[nH]cnc2C(=O)N[C@@H](C)C(=O)OCc2ccccc2)CC1 | -4 | 25* | -3 | -10 | 2
O=C1C=CC(=O)N1c1cccc2cccnc12 | 8 | 25* | 4 | 3 | 3
CCCCC[C@H](O)/C=C/C1C(=O)C=C[C@H]1C/C=C\CCCC(=O)OC (some centres undefined) | 3 | 5 | -2 | -3 | ·
Cn1nc(C(C)(C)C)cc1NC(=O)C1(C)CCN1C(=O)C1(c2ccccc2)CC1 (centres undefined) | 0 | 25* | -10 | -3 | 0
O=C(OCc1cn(Cc2c(F)cccc2F)nn1)N1CCCC1 | 1 | · | · | · | ·
CC(C)OC(=O)N(C)C[C@@H]1OCc2cnnn2CCCC(=O)N([C@H](C)CO)C[C@@H]1C | 0 | 1 | 5 | 7 | ·
COc1ccc(-n2c(SCC(=O)Nc3ccc(NC(C)=O)cc3)nc3ccccc3c2=O)cc1 | 3 | 27* | 1 | 10 | 4
CCCCCCCCN1C(=O)[C@H](CC(=O)N2CCCCC2)C[C@@]2(C(=O)OC)CC(C)(C)CC=C12 | 7 | -2 | · | -9 | ·
Cn1c(SCC(=O)NC2CCCC2)nc2c(c1=O)SCC2 | -3 | 28* | -6 | 17 | 10
O=C1[C@@H]2CSCN2C(=O)CN1Cc1c(F)cccc1Cl | -2 | 26* | -3 | -2 | -6
C[C@H](O)[C@@H]1CN2CCc3c([nH]c4cccc(-c5ccc6c(c5)OCO6)c34)[C@@H]2C[C@@H]1N(C)C(=O)c1ccco1 | 8 | · | · | · | ·
Cc1cc(Nc2cc(Cl)nc(Sc3ccc(NC(=O)C4CC4)cc3)n2)n[nH]1 | 20 | 30* | 4 | 18 | 22
Cc1ccc(-n2c(SCC(=O)Nc3ccc4c5c(cccc35)CC4)nc(O)cc2=O)cc1 | 27 | 0 | 3 | 4 | ·
Cn1nc(C(C)(C)C)cc1C(=O)NCC1CCN(C(=O)C(=O)c2cc3ccccc3o2)CC1 | 2 | 6 | · | 12 | ·
COc1ccc(NC(=O)Nc2nnc([C@H]3C[C@H](O)[C@@H](CO)O3)s2)cc1 | 6 | -16 | -3 | -10 | ·
COC1=CC(=O)c2nc(Cl)ccc2C1=O | 5 | 38* | 3 | 9 | 17
CCOC(=O)C1CCCN(C(=O)c2cccc(S(=O)(=O)N(Cc3ccccc3)c3ccccc3OC)c2)C1 (centres undefined) | 0 | 29* | 0 | -6 | 0
Cc1cccc(C)c1NC(=O)C(C)Sc1nnc(C)n1CC1CCCO1 (centres undefined) | 1 | -4 | 0 | 10 | ·
Cc1nc2c(OCc3cc(Cl)cc(Cl)c3)cccn2c1N(C)C(=O)CCC1CCCC1 | 4 | 18 | 12 | -1 | ·
O=C(NCc1ccncc1)c1ccccc1Nc1ccc(SC(F)F)cc1 | -2 | 28* | 2 | 2 | 15
CC(=O)Nc1ccc(/C=N\NC(=O)c2cccc(S(=O)(=O)N(C)C)c2)cc1 | 2 | · | · | · | ·
CCN1C[C@@H]2[C@@H]3C(=O)N(Cc4ccccc4)C(=O)[C@@H]3[C@](Cc3ccccc3)(C1=O)N2C(=O)c1ccc(Cl)cc1 | 1 | 56* | -1 | 7 | 1
OCCCNc1cc(-c2ccnc(Nc3cccc(Cl)c3)n2)ccn1 | 8 | 27* | -5 | 10 | 18
COC(=O)C1=C[C@@H]([C@@H](C)[C@H](OC)c2ccccc2Br)[C@@H]2OCCC[C@H]12 | 0 | · | · | · | ·
C[C@H](NC(=O)c1nc[nH]c1C(=O)N1CCN(C(=O)OC(C)(C)C)CC1)C(=O)OCc1ccccc1 | -5 | 0 | 2 | 0 | ·

Source: PubChem BioAssay
